Measured values as given in the M2OR odorant receptor database.

target: T1, UniProt Q3U0P3; details: stereoisomer not certain
T1 sequence (whole entry): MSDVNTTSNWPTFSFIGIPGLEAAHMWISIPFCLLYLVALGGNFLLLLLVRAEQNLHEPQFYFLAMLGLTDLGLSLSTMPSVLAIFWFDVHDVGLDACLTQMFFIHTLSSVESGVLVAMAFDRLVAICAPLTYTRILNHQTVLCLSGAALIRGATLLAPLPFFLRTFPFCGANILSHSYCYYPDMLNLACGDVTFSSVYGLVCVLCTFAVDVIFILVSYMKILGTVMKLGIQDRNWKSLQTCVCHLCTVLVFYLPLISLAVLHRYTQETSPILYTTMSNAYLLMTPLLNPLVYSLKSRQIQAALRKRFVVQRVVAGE
Summary of the method: (§1)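 Transient luciferase assays in mammalian cell lines were common, though methods varied by source. The values come from published papers and their supplementary material, with extra details from the original authors when needed. Responsive refers to a measured signal the original authors judged statistically different from baseline, and non-responsive (inactive) to the remainder.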
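Also: active if original authors judged signal statistically different from baseline.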

Row | SMILES | odorant receptor agonist call
1 | COc1nccnc1C(C)C | inactive
2 | COc1cnccn1 | inactive
3 | CCc1ncc(C)nc1CC | inactive
4 | CCc1nccnc1CC | inactive
5 | COc1ccccc1 | inactive
6 | CC(C)CS | inactive
7 | CCCCCCC(C)O (centres undefined) | inactive
8 | CCCC(C)C(=O)OCC (centres undefined) | inactive
9 | Cc1occc1SSc1ccoc1C | inactive
10 | CCSSCC | inactive
11 | O=C([O-])CCCCCCC(=O)[O-].[H+].[H+] | inactive
12 | CCC(C)c1nccnc1OC (centres undefined) | inactive

target: T2, UniProt Q7TQU8; details: stereoisomer not certain
T2 sequence (whole entry): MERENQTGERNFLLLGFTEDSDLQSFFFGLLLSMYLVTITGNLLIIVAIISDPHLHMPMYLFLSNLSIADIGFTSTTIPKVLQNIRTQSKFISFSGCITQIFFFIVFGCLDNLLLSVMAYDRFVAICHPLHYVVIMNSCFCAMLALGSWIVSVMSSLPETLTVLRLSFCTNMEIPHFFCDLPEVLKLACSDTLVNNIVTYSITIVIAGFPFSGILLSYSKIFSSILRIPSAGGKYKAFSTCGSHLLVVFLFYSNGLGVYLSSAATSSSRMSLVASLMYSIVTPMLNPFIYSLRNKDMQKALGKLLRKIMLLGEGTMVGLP
Summary of the method: as §1

Row | SMILES | odorant receptor agonist call
13 | COc1nccnc1C(C)C | inactive
14 | COc1cnccn1 | inactive
15 | CCc1ncc(C)nc1CC | inactive
16 | CCc1nccnc1CC | inactive
17 | COc1ccccc1 | inactive
18 | CC(C)CS | inactive
19 | CCCCCCC(C)O (centres undefined) | inactive
20 | CCCC(C)C(=O)OCC (centres undefined) | inactive
21 | Cc1occc1SSc1ccoc1C | active
22 | CCSSCC | inactive
23 | O=C([O-])CCCCCCC(=O)[O-].[H+].[H+] | inactive
24 | CCC(C)c1nccnc1OC (centres undefined) | inactive
